Bioassay records as filed in PubChem BioAssay.
TAAR1 ag – human TAAR1 agonism | CHO RD-HGA16 TAAR1, Fluo-8 calcium fluorescence; vehicle wells 0%, saturating PEA agonist 100% | activation, % at 3 µM | 360,000 tested, 0.99% active | Q96RJ0;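 active means activation above the mean activation of all test compounds in the run plus 3 SD, cut at about 38% in these data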
Target sequence (Q96RJ0 whole entry, looked up): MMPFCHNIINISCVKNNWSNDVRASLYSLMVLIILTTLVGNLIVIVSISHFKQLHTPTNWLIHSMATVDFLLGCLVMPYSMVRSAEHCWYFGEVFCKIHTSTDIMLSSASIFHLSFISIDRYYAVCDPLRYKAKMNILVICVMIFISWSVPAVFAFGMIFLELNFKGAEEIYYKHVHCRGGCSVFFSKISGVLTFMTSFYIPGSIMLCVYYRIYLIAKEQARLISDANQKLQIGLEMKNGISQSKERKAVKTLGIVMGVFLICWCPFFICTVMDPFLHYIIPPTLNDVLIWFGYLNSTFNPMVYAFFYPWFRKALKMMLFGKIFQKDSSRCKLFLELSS
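Test system: RD-HGA16 (CHO) cells co-expressing Gα16 and hTAAR1 | Doses: Single dose, 3 µM | Schedule: 17-24 h seeding, 75 min 37 °C dye, 30 min RT | Evaluation: % activation from peak over basal fluorescence ratio, DMSO-to-PEA scaled | Technique: Kinetic Fluo-8 calcium fluorescence | Benchmarks: Low control DMSO, high control PEA (EC100)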
V1R ag counter – counter-screen for oxytocin receptor agonists: human V1a receptor agonists. CHO-V1R cells, Fluo-8 calcium fluorescence, agonist mode; 0% DMSO, 100% 3 nM vasopressin. P37288. 320,000 tested, 0.25% active. AID 2797. activation, % at 3 µM;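 active means activation above the mean activation of all tested compounds plus 3 SD, per screening run, cut at about 20% in these data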;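 further: signal is peak over basal fluorescence ratio across a 100 second FLIPR read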
Target sequence (P37288 whole entry, looked up): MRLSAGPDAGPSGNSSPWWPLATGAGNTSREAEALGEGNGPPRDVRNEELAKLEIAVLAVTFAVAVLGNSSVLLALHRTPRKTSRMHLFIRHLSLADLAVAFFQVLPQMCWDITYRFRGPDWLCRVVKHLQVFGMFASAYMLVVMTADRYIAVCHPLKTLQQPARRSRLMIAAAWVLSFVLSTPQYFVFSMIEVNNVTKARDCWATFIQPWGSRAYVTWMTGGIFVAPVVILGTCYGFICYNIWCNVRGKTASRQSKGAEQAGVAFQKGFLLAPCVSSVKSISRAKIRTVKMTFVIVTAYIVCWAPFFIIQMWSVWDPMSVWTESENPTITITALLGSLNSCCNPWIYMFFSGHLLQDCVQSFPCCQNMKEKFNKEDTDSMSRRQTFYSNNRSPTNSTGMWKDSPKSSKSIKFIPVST
TAAR1 antag – antagonists of human TAAR1; inhibition, % at 3 µM; 360,000 tested, 1.5% active; Q96RJ0; AID 624466; CHO RD-HGA16 TAAR1, Fluo-8 calcium fluorescence, antagonist;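 active means inhibition above a per-plate cutoff, the mean inhibition of test compounds on that plate plus 3 SD, cut at about 49% in these data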
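Assay system: CHO-derived RD-HGA16 cells stably expressing human TAAR1 plus Gα16. Timing: 140 s kinetic read after compound, 140 s after agonist. Technique: kinetic Fluo-8 calcium fluorescence measurement. Measure: % inhibition of agonist calcium response.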
OXTR agonist – agonists of human oxytocin receptor. P30559. CHO-OTR cells, Fluo-8 calcium fluorescence; normalized: DMSO 0%, oxytocin 100%. activation, % at 3 µM. 320,000 tested, 0.32% active;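 active means activation above the mean of all tested compounds plus 3 SD, cutoff set per screening run, cut at about 20% in these data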;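 further: peak over basal fluorescence ratio from a 100 s FLIPR kinetic read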
OXTR potentiator – potentiates the human oxytocin receptor response; P30559; CHO-OTR cells, Fluo-8 calcium fluorescence, potentiator mode; 0% = oxytocin EC15, 100% = EC100; activation, % at 3 µM; 320,000 tested, 0.061% active;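 active means activation above that plate's cutoff, the mean activation of tested compounds plus 3 SD, cut at about 6.6% in these data, passing the limit was not always enough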
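Assay system: CHO cell line stably expressing human OTR. Reagent: EC15 oxytocin agonist. Dosing: single dose, 3.0 µM nominal final compound concentration. Timing: compound 6 min at room temperature before oxytocin, 100 s read. Signal: kinetic Fluo-8 calcium fluorescence. Controls: oxytocin EC15 low and EC100 high.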
TAAR1 ag confirm – human TAAR1 agonism, confirmed. activation, % at 3 µM. shares compounds with TAAR1 ag. AID 651783. 2,400 tested, 82% active. CHO RD-HGA16 TAAR1, Fluo-8 calcium fluorescence; scaled: DMSO 0%, maximal phenethylamine 100%;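 active means activation above a cutoff set at the run's mean compound activation plus 3 SD, cut at about 39% in these data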
Ga16 nonsel ag – counter-screen for TAAR1 agonists: nonselective agonists in parental cells. activation, % at 3 µM. shares compounds with TAAR1 ag. 2,400 tested, 50% active. CHO-Ga16 parental, Fluo-8 calcium fluorescence; normalized to maximal ATP response, DMSO zero. AID 651787;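 active means activation above the run cutoff, the mean activation over all tested wells plus 3 SD, cut at about 12% in these data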
TAAR1 desens – counter-screen for human TAAR1 agonists: agonists that desensitize TAAR1; shares compounds with TAAR1 ag; CHO RD-HGA16 hTAAR1, Fluo-8 calcium, beta-PEA response inhibition; inhibition, % at 3 µM; 2,400 tested, 46% active;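 active means inhibition above the run cutoff, the mean inhibition of all test compounds plus 3 SD, cut at about 49% in these data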;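 further: beta-PEA stimulus applied at its EC80; loss of beta-PEA calcium signal after compound pretreatment read as receptor desensitization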
Ga16 antag count – counter-screen for TAAR1 agonists: nonselective Ga16 antagonists. shares compounds with TAAR1 ag. CHO-Ga16 ATP-induced calcium, Fluo-8 fluorescence. inhibition, % at 3 µM. 2,400 tested, 39% active. AID 651952;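 active means inhibition above the plate's mean compound inhibition plus 3 SD, computed per plate, cut at about 22% in these data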
Each line names hits and unclear results; the compound was inactive in the other large screens (follow-up assays come after a bar, where shown). The list is not random: actives were taken first. Their share in the collection is about 2.3%.

COc1ccc(N2CCN(C(=O)c3ccc(-c4nc5ccccc5s4)o3)CC2)cc1	none
CC(C)Oc1ccccc1OC1(C)CCN(Cc2ccc(OC(F)(F)F)cc2)C1 (centres undefined)	none (no result: V1R ag counter, OXTR agonist, OXTR potentiator)
CCOC(=O)C1C(=O)C=C(/C=C/c2ccc(N(C)C)cc2)CC1c1ccccc1 (centres undefined)	TAAR1 ag 79, V1R ag counter 45, TAAR1 antag 70, OXTR agonist 38 | TAAR1 ag confirm 69 | Ga16 nonsel ag 85 | TAAR1 desens 85 | Ga16 antag count 84
O=C1c2cccc3c(N4CCCCC4)ccc(c23)C(=O)N1c1ccccc1O	TAAR1 ag 130, V1R ag counter 41, TAAR1 antag 65, OXTR agonist 43 | TAAR1 ag confirm inactive | Ga16 nonsel ag 33 | TAAR1 desens inactive | Ga16 antag count 50
CCOc1cc(/C=C2\SC(=S)N(NS(=O)(=O)c3ccccc3)C2=O)ccc1O	none
CCOC(=O)C1CCCCN1C(=O)/C(=C/c1ccc(OC)cc1)c1ccc(OC)c(OC)c1 (centres undefined)	none
Cc1ccc(NC(=O)COc2cccc3ccc(C)nc23)c(Br)c1	TAAR1 ag 86.8, TAAR1 antag 89.5 | TAAR1 ag confirm inactive | Ga16 nonsel ag inactive | TAAR1 desens inactive | Ga16 antag count 22.0
COc1ccc(C[C@@H]2CN3C(=NC[C@@H]3C)N2CCNC(=O)c2ccc(C)c(Br)c2)cc1	TAAR1 ag 45 | TAAR1 ag confirm 54 | Ga16 nonsel ag 15 | TAAR1 desens inactive | Ga16 antag count inactive
CCN(CC)CCN1C(=O)C(O)=C(C(=O)c2cc3ccccc3o2)C1c1cccnc1 (centres undefined)	none
O=C(C(=O)N1CCc2ccccc2C1)c1cn(CC(=O)N2CCOCC2)c2ccccc12	TAAR1 ag 75 | TAAR1 ag confirm 39 | Ga16 nonsel ag inactive | TAAR1 desens inactive | Ga16 antag count inactive
Cc1ccc2nc(-c3ccc(C#N)cc3)c(Cc3cccc(F)c3)n2c1	none (no result: V1R ag counter, OXTR agonist, OXTR potentiator)
Cc1ccc(-n2nnnc2SCC(=O)c2c(N)n(C3CC3)c(=O)[nH]c2=O)c(C)c1	TAAR1 ag 55 | TAAR1 ag confirm inactive | Ga16 nonsel ag inactive | TAAR1 desens inactive | Ga16 antag count inactive
O=C(Cc1cccs1)N(CC1CCCO1)C1(C(=O)NC2CCCC2)CCCCC1 (centres undefined)	none
Cn1nc(C(=O)N2CCN(c3cccc(Cl)c3)CC2)c2c1-c1ccccc1S(=O)(=O)C2	none
O=C(Cc1ccccc1)Nc1ccc(N2CCOCC2)cc1	none
CC(C)C[C@H](NC(=O)c1nc[nH]c1C(=O)N1CCc2ccccc2C1)C(=O)OCc1ccccc1	none
Cc1cccc(COCC(CC(C)C)N2CCN(C(=O)c3ccc(C(F)(F)F)cc3)CCC2=O)c1 (centres undefined)	none
CC1(C)CCC(=O)N2CC[C@H]3C[C@H](OC(=O)Nc4ccccc4)C[C@@H]1[C@H]32	TAAR1 ag 58 | TAAR1 ag confirm 52 | Ga16 nonsel ag inactive | TAAR1 desens inactive | Ga16 antag count inactive
Cc1csc(NC(=O)c2c(-c3ccccc3)noc2C)n1	none
COc1ccc(Nc2nccc3c2ncn3C)cc1	none
CC(C)CCCCCCCCc1cccc(O)c1C(=O)O	TAAR1 ag 130, TAAR1 antag 98 (no result: V1R ag counter, OXTR agonist, OXTR potentiator) | TAAR1 ag confirm 114 | Ga16 nonsel ag 89 | TAAR1 desens 104 | Ga16 antag count 92
N#Cc1ccccc1S(=O)(=O)N1CCN(CC(=O)NCC2(N3CCOCC3)CCCCC2)CC1	none
C=CCN=C1NC(CCc2ccccc2)C(C(=O)OC)=C(C)N1Cc1ccccc1C(F)(F)F (centres undefined)	none (no result: V1R ag counter, OXTR agonist, OXTR potentiator)
O=[N+]([O-])c1cc(Cl)c2cccnc2c1O	TAAR1 ag 44 | TAAR1 ag confirm inactive | Ga16 nonsel ag inactive | TAAR1 desens inactive | Ga16 antag count inactive
Cn1c(N)c(C(=O)COC(=O)CNC(=O)c2ccc(Cl)cc2Cl)c(=O)n(C)c1=O	none
COCCCNC(=O)[C@H]1O[C@@H](n2cnc3c(=O)[nH]c(N)nc32)[C@H](O)[C@@H]1O	none (no result: V1R ag counter, OXTR agonist, OXTR potentiator)
Cc1c(C(=O)Nc2ccc(F)cc2)oc2ccc(S(=O)(=O)N3CCCC3)cc12	none
CCOc1ccc(S(=O)(=O)N(CC(=O)NC2CCCC2)c2ccc(F)cc2)cc1	none
CC1C(c2ccccc2)OCCN1C(=S)Nc1ccc(S(=O)(=O)N2CCCCC2)cc1 (centres undefined)	TAAR1 ag 54.6 (no result: V1R ag counter, OXTR agonist, OXTR potentiator) | TAAR1 ag confirm 56.1 | Ga16 nonsel ag inactive | TAAR1 desens inactive | Ga16 antag count 32.3
Cc1c(C(=O)NCc2ccc3c(c2)OCCO3)sc(=O)n1Cc1ccc2c(c1)OCO2	none (no result: V1R ag counter, OXTR agonist, OXTR potentiator)
Fc1ccccc1-c1nc(-c2ccc(-c3nn[nH]n3)cc2)no1	TAAR1 ag 51 | TAAR1 ag confirm inactive | Ga16 nonsel ag 16 | TAAR1 desens inactive | Ga16 antag count inactive
COC(=O)C1=C(C)N(Cc2ccccc2C(F)(F)F)C(=NCc2ccc3c(c2)OCO3)NC1c1cccc(F)c1 (centres undefined)	none (no result: V1R ag counter, OXTR agonist, OXTR potentiator)
O=C1C(c2ccccc2)=[N+]([O-])c2ccccc21	none
CCC(C(=O)NC(C)(C)C)n1c(-c2ccc(C)cc2)nc2ccccc21 (centres undefined)	none (no result: V1R ag counter, OXTR agonist, OXTR potentiator)
CC12C=CC(C)(C3C(=O)NC(=O)C31)C1C3C(=O)NC(=O)C3C12 (centres undefined)	none (no result: V1R ag counter, OXTR agonist, OXTR potentiator)
COc1ccc(C(=O)NC(=S)NNC(=O)c2ccc3ccccc3n2)cc1	TAAR1 ag 51 | TAAR1 ag confirm 89 | Ga16 nonsel ag 69 | TAAR1 desens inactive | Ga16 antag count 37
CCN1CCc2c(sc(NC(=O)Nc3ccc(Cl)c(Cl)c3)c2C(N)=O)C1	TAAR1 ag 178, V1R ag counter 173, TAAR1 antag 102, OXTR agonist 219 | TAAR1 ag confirm 164 | Ga16 nonsel ag 177 | TAAR1 desens 90 | Ga16 antag count 88
CSCC[C@H](NC(=O)NCc1ccccc1F)C(=O)O	none
COc1ccccc1NS(=O)(=O)c1cccc(NC(=O)Nc2ccc(Cl)cc2)c1	TAAR1 ag 56, TAAR1 antag 76 | TAAR1 ag confirm 46 | Ga16 nonsel ag 19 | TAAR1 desens 93 | Ga16 antag count 58
C=CCc1cccc2cc(C(=O)N(C)C)c(=O)oc12	none
CCOc1cc2c(C#N)c(N3CCNCC3)nc(N)c2c(N)n1	TAAR1 ag 61, TAAR1 antag 54 | TAAR1 ag confirm 83 | Ga16 nonsel ag inactive | TAAR1 desens 81 | Ga16 antag count inactive
